# Yeast superoxide = yeast age-related superoxide inhibition as caloric restriction mimetic. AID 2690. superoxide response (% of plate mean), % at 10 µM. S. cerevisiae aged cells, superoxide DHE fluorescence; stronger effect = lower value. 330,000 compounds, 0.18% hits;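 active = superoxide response under a set limit, about three screen SD below normal, cut at about 65% in these data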;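 note: yeast aged for seven days with compound at 30 °C before DHE staining; 100% = average MFI of all compound-treated wells on the plate with controls excluded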
# TRPC4 PAM = allosteric potentiators of mouse TRPC4 channel; HEK293 TRPC4beta/mu-opioid, DAMGO EC20, Fluo-4 Ca2+ flux; stronger effect = higher value; B-score at 10 µM; AID 2227; 310,000 compounds, 0.42% hits;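 active = B-score of calcium response area above 5 SD of library B-scores, with initial fluorescence ratio within 5 SD of library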;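 note: B-score of integrated fluorescence ratio over time as area under calcium response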
# TRPC4 agonist = activators of mouse TRPC4 channel; B-score at 10 µM; HEK293 TRPC4beta/mu-opioid, Fluo4 calcium fluorescence; stronger effect = higher value; Q9QUQ5; AID 2237; 310,000 compounds, 0.49% hits;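 active = B-score above 5 SD of library B-scores, and initial fluorescence ratio not above library mean plus 5 SD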;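 note: positive B-score marks a calcium rise read as TRPC4 activation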
#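 System – HEK293 cells stably co-expressing mouse TRPC4beta and mu-opioid receptor · Signal – Fluo4 calcium-sensitive dye fluorescence, kinetic, 1 Hz baseline · Benchmarks – buffer (low) and maximal DAMGO (high) · Read-out – B score of integrated fluorescence ratio per well · Incubation – dye loading 45 min room temperature, 110 s kinetic read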
# TRPC6 activator = activates the mouse TRPC6 cation channel; HEK293-TRPC6 membrane potential dye fluorescence; stronger effect = higher value; B-score at 10 µM; 310,000 compounds, 0.13% hits; AID 2550;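 active = B-score of the integrated fluorescence ratio above library mean plus 3 SD, and starting fluorescence ratio within library mean plus 5 SD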;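 note: higher score means more depolarization so channel activation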
# TRPC4 inh = inhibitors of mouse TRPC4 channel | HEK293 TRPC4beta/mu-opioid, DAMGO-evoked Fluo4 calcium flux; stronger effect = lower value | B-score at 10 µM | 300,000 compounds, 0.39% hits | AID 2247;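 active = B-score over 3 SD under the library average, no early fluorescence shift, positive overall ratio signal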
#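 Assay system: Stable TRPC4beta/mu-opioid receptor HEK293 cells | Reagent: DAMGO in two steps, submaximal then maximal | Compound dosing: Single concentration per test compound | Signal: Fluo4 Ca2+ flux fluorescence | Evaluation: Per-well B score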
# TRPC6 inh = inhibitors of mouse TRPC6 channel; Q61143; 310,000 compounds, 1.1% hits; B-score at 10 µM; HEK293-TRPC6, membrane potential dye, ACh-evoked depolarization; stronger effect = lower value;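 active = B-score under library mean minus 3 SD, initial fluorescence not abnormally high, positive integrated signal ratio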;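 note: B-score derived from integrated fluorescence ratio over the kinetic read; more negative B-score means stronger inhibition of depolarization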
# * hit, by the source's call; i = inactive; / = no result given. In the library only some 2.3% were active in any assay of this set; here they are far more common.
SMILES,Yeast superoxide,TRPC4 PAM,TRPC4 agonist,TRPC6 activator,TRPC4 inh,TRPC6 inh
O=C(CN1CCN(c2ccccc2)CC1)Nc1cccc(C(F)(F)F)c1,110,i,i,i,i,i
O=c1[nH]nc(N/N=C/c2ccc(Cl)cc2Cl)c(=O)[nH]1,97,i,i,i,i,i
COc1ccc2nc(Nc3nc(CSc4ccc(C)cc4)cc(=O)[nH]3)nc(C)c2c1,117,i,i,i,i,i
COCCNC(=O)c1ccc2c(c1)ncn2-c1ccc(F)c(F)c1,90,i,i,i,i,i
Cc1ccc2c(c1)N(CC(=O)N1CCN(C3CCCCC3)CC1)C(=O)CO2,115,10*,i,i,i,i
Cc1ccc(-c2nc(CN(CC3CCC3)CC3CCCO3)c(C)o2)s1 (centres undefined),97,i,i,i,i,i
COc1ccc(CN(C(=O)c2snc(C(N)=O)c2N)C(CC(C)C)C(=O)NC2CCCCC2)cc1 (centres undefined),89,i,i,i,-7*,i
Cc1cc(N2CCN(S(=O)(=O)c3ccc(Cl)c(Cl)c3)CC2)c2ccccc2n1,120,i,i,i,i,i
Cc1occc1C(=O)NC1CCCN(Cc2ccc(Cl)cc2)C1 (centres undefined),86,i,62*,i,i,i
CC(=O)n1cc([C@H]2C=C(C(N)=O)O[C@@H](OCc3ccc(CO)cc3)C2)c2ccccc21,108,i,51*,i,i,i
N#Cc1c2n(c(=S)n(-c3ccc(OC(F)F)cc3)c1=O)CCCCC2,90,13*,i,i,i,i
O=C(Cc1ccc(Br)cc1)NC1CCN(Cc2ccccc2)CC1,95,12*,i,i,i,i
O=C(O)CCN1C(=O)/C(=C/c2ccc(-c3nc4ccccc4s3)o2)SC1=S,113,i,i,i,i,i
CCOC(=O)C1(Cc2cccc(OC)c2)CCN(Cc2ccc(OC)c(O)c2)CC1,96,i,i,i,-8*,i
CN(C)c1ccc(-c2nc3ccccc3n2C)cc1,96,i,46*,i,i,i
O=C(Nc1ccccc1O)c1c(O)c2c([nH]c1=O)CCCC2,98,i,i,i,i,i
CCCc1c(O)nc(SCCN(CC)CC)[nH]c1=O,96,i,112*,i,i,i
Cc1ccccc1/C=N/NC(=O)Cn1nnc(N)n1,101,i,i,i,i,i
NC(=S)N/N=C1/CCSc2ccc3ccccc3c21,108,17*,i,i,i,i
COc1ccc(-n2c(O)c(/C=N/NS(=O)(=O)c3cc(C)ccc3C)c3ccccc3c2=O)cc1OC,89,i,i,i,i,i
Cc1nnsc1Sc1ccccc1C(=O)O,108,i,i,i,i,i
CCSc1nc(N)c2c3c(sc2n1)CN(C)CC3,96,i,i,i,i,-5.3*
O=C(c1cccc(NS(=O)(=O)c2ccc(F)c(F)c2)c1)N1CCN(Cc2ccccc2)CC1,107,i,81*,i,i,i
COc1ccc(NC(=O)CSc2ccc(-c3ccccn3)nn2)cc1OC,120,i,i,i,i,i
COC(=O)CS(=O)(=O)c1nnc([C@H](Cc2ccccc2)NC(=O)OC(C)(C)C)o1,93,i,i,i,-5*,i
SMILES,Yeast superoxide,TRPC4 PAM,TRPC4 agonist,TRPC6 activator,TRPC4 inh,TRPC6 inh
CCN(CC)CCSc1nc2ccc(OC)cc2[nH]1,101,i,124*,i,i,i
c1ccc(-c2ccccc2OCCOCCN2CCCCC2)cc1,95,i,i,i,-5*,i
C=CCN1C(=O)/C(=C/C=C2/N(CC)c3ccc(S(=O)(=O)N(C)C)cc3N2CC)SC1=S,89,10*,64*,i,i,i
Cc1ccc(Cn2c(CN(C)Cc3ccccc3)nc3c2c(=O)n(C)c(=O)n3C)cc1,92,10*,i,i,i,i
COC(=O)c1ccccc1OCc1cccc(C)n1,112,i,i,i,i,i
CN(C)CCC(O)(c1ccccc1)c1ccccc1,89,i,i,i,i,i
O=S(=O)(Nc1nc2ccccc2[nH]1)c1ccccc1,100,i,i,i,i,i
O=C(Cc1cccs1)NNC(=S)NC(=O)c1ccccc1,125,i,52*,i,i,i
CC(C)(C)c1ccc(C(=O)Nc2ccc(C(=O)NCc3cccnc3)cc2)cc1,116,i,i,i,i,i
CCc1ccc(O)c(CNCCNCc2cc(CC)ccc2O)c1,101,i,i,i,i,i
Cc1ccc(CNC(=O)c2cc3c(=O)n(C)c4ccccc4c3n2C)cc1,96,i,i,i,i,i
CCC1(c2ccc(F)cc2)NC(=O)N(CC(=O)c2cc(C)n(C3CC3)c2C)C1=O (centres undefined),97,16*,54*,i,i,i
N=c1c(C(=O)NCC2CCCO2)cc2c(=O)n3ccccc3nc2n1Cc1ccc(Cl)cc1 (centres undefined),89,29*,i,i,i,i
CCOc1ccc2nc(SCC)[nH]c2c1,96,i,i,i,i,i
O=C(c1ccccc1)N1CCN(Cc2cccc(Oc3ccccc3)c2)CC1,79,i,i,17*,i,-11*
CCCNNC(=O)C(O)(c1ccccc1)c1ccccc1,95,i,i,i,i,i
CCN(CC)c1nc(N2CCOCC2)nc2ccccc12,99,i,i,i,-6*,i
Cc1cccc2cc(CN(CCCN(C)C)C(=S)NCCc3ccccc3)c(=O)[nH]c12,107,i,i,i,-6*,i
COc1ccc(C2NCCc3c2[nH]c2ccccc32)cc1CN1CCc2cc(OC)c(OC)cc2C1C (centres undefined),/,i,47*,i,-8*,i
Cc1cc(C)n2nc(S(=O)(=O)Nc3c(Cl)cccc3Cl)nc2n1,72,i,i,i,i,i
Cc1ccc(OCC(=O)NNC(=S)NC(=O)C(C)(C)C)c(Br)c1,176,i,235*,i,i,i
COC(=O)Cc1c(O)ccn(CCc2ccc(OC)c(OC)c2)c1=O,83,i,i,i,i,i
O=C(CSc1nc2[nH]ncc2c(=O)n1-c1ccccc1Br)NCc1ccccc1Cl,90,i,i,i,-6*,i
Cc1ccc(-c2n[nH]c(=O)c3ccccc23)cc1S(=O)(=O)NCCN1CCOCC1,98,i,i,i,i,i
Cc1ccccc1C(=O)Nc1cc(S(=O)(=O)N2CCCCC2)ccc1N1CCN(C)CC1,89,11*,i,i,i,i

# Source: PubChem BioAssay
